Measured values reported in ChEMBL document CHEMBL1145501, “Effect of macrolide usage on emergence of erythromycin-resistant Campylobacter isolates in chickens” (2007).
Activity calls are given as the source filed them.

Legend:
Campylobacter jejuni [1] = experiment: Effect on Campylobacter jejuni S3B mutant colonization at 8 ug/ml; format: functional, organism-based
Method in brief: (§1)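 Chickens colonized with C. jejuni were sampled by cloacal swabs. Serial dilutions were plated on selective MH agar with and without 8 μg/ml Ery and counted after 48 h at 42°C under microaerobic conditions, giving the Ery-nonsusceptible fraction per bird. Detection limit was about 100 CFU/g feces.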

Campylobacter coli [2] = experiment: Antimicrobial activity against Campylobacter coli RN14BE4-2/A2074G and cmeB mutation by agar dilution method; format: functional
Method in brief: (§2)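 cmeB knockouts were made by biphasic natural transformation, using genomic DNA of 11168B (cmeB::kan) as donor. Transformants were selected on 30 μg/ml kanamycin and the insertion confirmed by PCR. The isogenic mutants were then MIC-tested by agar dilution on MH medium at 42°C under microaerobic conditions.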

Campylobacter jejuni [3] = experiment: Antimicrobial activity against Campylobacter jejuni 700819 mutant 2 with cmeB mutation by agar dilution method; format: functional; method in brief: as §2
Campylobacter coli [4] = experiment: Antimicrobial activity against Campylobacter coli RN14BE8-2 mutant by agar dilution method; format: functional
Method in brief: (§3)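 MIC by CLSI agar dilution. Campylobacter was grown on Mueller-Hinton medium at 42°C under microaerobic conditions. Ery-resistant mutants were selected either in vitro, by plating late-log antibiotic-free broth cultures on MH agar with 2, 4 or 8 μg/ml Ery for 2 days, or from tylosin-exposed chickens.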

Campylobacter jejuni [5] = experiment: Antimicrobial activity against Campylobacter jejuni 700819 mutant 3 by agar dilution method; format: functional; method in brief: as §3
Campylobacter jejuni [6] = experiment: Antimicrobial activity against Campylobacter jejuni 700819 mutant 10 by agar dilution method; format: functional; method in brief: as §3
Campylobacter jejuni [7] = experiment: Antimicrobial activity against Campylobacter jejuni 700819 mutant 8 by agar dilution method; format: functional; method in brief: as §3
Campylobacter coli [8] = experiment: Antimicrobial activity against Campylobacter coli RN14B by agar dilution method; format: functional
Method in brief: (§4)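 Erythromycin MIC by agar dilution per CLSI (formerly NCCLS). Strains were grown on Mueller-Hinton agar or in MH broth at 42°C under microaerobic conditions. MH media were supplemented with various amounts of Ery.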

Campylobacter jejuni [9] = experiment: Antimicrobial activity against Campylobacter jejuni 700819 with cmeB mutation by agar dilution method; format: functional; method in brief: as §2
Campylobacter jejuni [10] = experiment: Antimicrobial activity against Campylobacter jejuni S3BE4-2 mutant by agar dilution method; format: functional; method in brief: as §3
Campylobacter coli [11] = experiment: Antimicrobial activity against Campylobacter coli RN14BE4-2 mutant by agar dilution method; format: functional; method in brief: as §3
Campylobacter jejuni [12] = experiment: Antimicrobial activity against Campylobacter jejuni 700819 mutant 5 by agar dilution method; format: functional; method in brief: as §3
Campylobacter jejuni [13] = experiment: Antimicrobial activity against Campylobacter jejuni 700819 mutant 7 by agar dilution method; format: functional; method in brief: as §3
Campylobacter coli [14] = experiment: Antimicrobial activity against Campylobacter coli AW-II-37 by agar dilution method; format: functional; method in brief: as §3
Campylobacter jejuni [15] = experiment: Antimicrobial activity against Campylobacter jejuni 700819 mutant 8 with cmeB mutation by agar dilution method; format: functional; method in brief: as §2
Campylobacter coli [16] = experiment: Antimicrobial activity against Campylobacter coli RN14B with cmeB mutation by agar dilution method; format: functional; method in brief: as §2
Campylobacter jejuni [17] = experiment: Antimicrobial activity against Campylobacter jejuni 700819 mutant 6/A2074G and cmeB mutation by agar dilution method; format: functional; method in brief: as §2
Campylobacter jejuni [18] = experiment: Antimicrobial activity against Campylobacter jejuni 700819 mutant 11 with cmeB mutation by agar dilution method; format: functional; method in brief: as §2
Campylobacter jejuni [19] = experiment: Antimicrobial activity against Campylobacter jejuni S3BE2-2 mutant with cmeB mutation by agar dilution method; format: functional; method in brief: as §2
Campylobacter coli [20] = experiment: Antimicrobial activity against Campylobacter coli MR32D by agar dilution method; format: functional; method in brief: as §4
Campylobacter coli [21] = experiment: Antimicrobial activity against Campylobacter coli RN14BE8-3 mutant by agar dilution method; format: functional; method in brief: as §3
Campylobacter jejuni [22] = experiment: Antimicrobial activity against Campylobacter jejuni 700819 mutant 6 by agar dilution method; format: functional; method in brief: as §3
Campylobacter jejuni [23] = experiment: Antimicrobial activity against Campylobacter jejuni 700819 mutant 10 with cmeB mutation by agar dilution method; format: functional; method in brief: as §2
Campylobacter jejuni [24] = experiment: Antimicrobial activity against Campylobacter jejuni 700819 mutant 9 by agar dilution method; format: functional; method in brief: as §3
Campylobacter jejuni [25] = experiment: Antimicrobial activity against Campylobacter jejuni S3BE2-2 mutant by agar dilution method; format: functional; method in brief: as §3
Campylobacter jejuni [26] = experiment: Effect on Campylobacter jejuni 700819 mutant colonization at 8 ug/ml; format: functional, organism-based; method in brief: as §1
Campylobacter jejuni [27] = experiment: Antimicrobial activity against Campylobacter jejuni 700819 mutant 2 by agar dilution method; format: functional; method in brief: as §3
Campylobacter jejuni [28] = experiment: Antimicrobial activity against Campylobacter jejuni 700819 mutant 12 by agar dilution method; format: functional; method in brief: as §3
Campylobacter coli [29] = experiment: Antimicrobial activity against Campylobacter coli MR32DE8-1 mutant by agar dilution method; format: functional; method in brief: as §3
Campylobacter coli [30] = experiment: Antimicrobial activity against Campylobacter coli RN14BE4-3 mutant by agar dilution method; format: functional; method in brief: as §3
Campylobacter coli [31] = experiment: Antimicrobial activity against Campylobacter coli MR32DE4-1 mutant by agar dilution method; format: functional; method in brief: as §3
Campylobacter jejuni [32] = experiment: Antimicrobial activity against Campylobacter jejuni 700819 mutant 9 with cmeB mutation by agar dilution method; format: functional; method in brief: as §2
Campylobacter jejuni [33] = experiment: Antimicrobial activity against Campylobacter jejuni 700819 mutant 1 by agar dilution method; format: functional; method in brief: as §3
Campylobacter jejuni [34] = experiment: Antimicrobial activity against Campylobacter jejuni 700819 by agar dilution method; format: functional; method in brief: as §4
Campylobacter coli [35] = experiment: Antimicrobial activity against Campylobacter coli RN14BE4-3 mutant with cmeB mutation by agar dilution method; format: functional; method in brief: as §2
Campylobacter jejuni [36] = experiment: Antimicrobial activity against Campylobacter jejuni 700819 mutant 5/A2074G and cmeB mutation by agar dilution method; format: functional; method in brief: as §2
Campylobacter jejuni [37] = experiment: Antimicrobial activity against Campylobacter jejuni 700819 mutant 11 by agar dilution method; format: functional; method in brief: as §3
Campylobacter coli [38] = experiment: Antimicrobial activity against Campylobacter coli AW-ll-35/AW-ll-37 mutant in chickens assessed as reduction in colonization; format: functional, organism-based
Method in brief: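 Campylobacter-free broiler chickens were orally dosed with a mixed C. coli AW-II-35 + AW-II-37 culture (10⁷ CFU/bird). Five days later one group received tylosin in drinking water (0.53 g/liter, about 110 mg/kg/day) for 3 days; a parallel group was left untreated. Cloacal swabs were serially plated on selective MH, counted after 48 h at 42°C, and compared by t test on log₁₀ CFU/g feces (P<0.01).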

Campylobacter jejuni [39] = experiment: Antimicrobial activity against Campylobacter jejuni S3B by agar dilution method; format: functional; method in brief: as §4
Campylobacter jejuni [40] = experiment: Antimicrobial activity against Campylobacter jejuni S3BE4-3 mutant by agar dilution method; format: functional; method in brief: as §3
Campylobacter jejuni [41] = experiment: Antimicrobial activity against Campylobacter jejuni S3BE8-1 mutant by agar dilution method; format: functional; method in brief: as §3
Campylobacter coli [42] = experiment: Antimicrobial activity against Campylobacter coli RN14BE8-1 mutant by agar dilution method; format: functional; method in brief: as §3
Campylobacter jejuni [43] = experiment: Antimicrobial activity against Campylobacter jejuni 700819 mutant 3 with cmeB mutation by agar dilution method; format: functional; method in brief: as §2
Campylobacter jejuni [44] = experiment: Antimicrobial activity against Campylobacter jejuni 700819 mutant 7 with cmeB mutation by agar dilution method; format: functional; method in brief: as §2
Campylobacter jejuni [45] = experiment: Antimicrobial activity against Campylobacter jejuni S3BE4-1 mutant by agar dilution method; format: functional; method in brief: as §3
Campylobacter jejuni [46] = experiment: Antimicrobial activity against Campylobacter jejuni 700819 mutant 1 with cmeB mutation by agar dilution method; format: functional; method in brief: as §2
Campylobacter coli [47] = experiment: Antimicrobial activity against Campylobacter coli AW-II-35 by agar dilution method; format: functional; method in brief: as §3
Campylobacter jejuni [48] = experiment: Antimicrobial activity against Campylobacter jejuni 700819 mutant 12 with cmeB mutation by agar dilution method; format: functional; method in brief: as §2
Campylobacter jejuni [49] = experiment: Antimicrobial activity against Campylobacter jejuni 700819 mutant 4/A2074G and cmeB mutation by agar dilution method; format: functional; method in brief: as §2
Campylobacter jejuni [50] = experiment: Antimicrobial activity against Campylobacter jejuni 700819 mutant 4 by agar dilution method; format: functional; method in brief: as §3
Campylobacter jejuni [51] = experiment: Antimicrobial activity against Campylobacter jejuni S3B with cmeB mutation by agar dilution method; format: functional; method in brief: as §2

CC[C@H]1OC(=O)[C@H](C)[C@@H](O[C@H]2C[C@@](C)(OC)[C@@H](O)[C@H](C)O2)[C@H](C)[C@@H](O[C@@H]2O[C@H](C)C[C@H](N(C)C)[C@H]2O)[C@](C)(O)C[C@@H](C)C(=O)[C@H](C)[C@@H](O)[C@]1(C)O [ERYTHROMYCIN]
0.25 µg/mL: MIC (Campylobacter jejuni [15]) | MIC (Campylobacter jejuni [18]) | MIC (Campylobacter jejuni [32]) | MIC (Campylobacter jejuni [43]) | MIC (Campylobacter jejuni [44]) | MIC (Campylobacter jejuni [46]) | MIC (Campylobacter jejuni [48])
128 µg/mL: MIC (Campylobacter jejuni [40])
active: Activity (Campylobacter jejuni [1]) | Activity (Campylobacter jejuni [26]) | Activity (Campylobacter coli [38])
32 µg/mL: MIC (Campylobacter coli [4]) | MIC (Campylobacter jejuni [5]) | MIC (Campylobacter jejuni [10]) | MIC (Campylobacter jejuni [17]) | MIC (Campylobacter coli [21]) | MIC (Campylobacter jejuni [24]) | MIC (Campylobacter coli [29]) | MIC (Campylobacter coli [30]) | MIC (Campylobacter jejuni [36]) | MIC (Campylobacter coli [42]) | MIC (Campylobacter jejuni [45]) | MIC (Campylobacter jejuni [49])
2 µg/mL: MIC (Campylobacter coli [8]) | MIC (Campylobacter coli [20]) | MIC (Campylobacter jejuni [34]) | MIC (Campylobacter jejuni [39])
1 µg/mL: MIC (Campylobacter jejuni [51])
0.125 µg/mL: MIC (Campylobacter coli [2]) | MIC (Campylobacter jejuni [3]) | MIC (Campylobacter jejuni [9]) | MIC (Campylobacter coli [14]) | MIC (Campylobacter coli [16]) | MIC (Campylobacter jejuni [19]) | MIC (Campylobacter jejuni [23]) | MIC (Campylobacter coli [35]) | MIC (Campylobacter coli [47])
256 µg/mL: MIC (Campylobacter jejuni [25]) | MIC (Campylobacter jejuni [41])
16 µg/mL: MIC (Campylobacter jejuni [7])
8 µg/mL: MIC (Campylobacter jejuni [6]) | MIC (Campylobacter coli [11]) | MIC (Campylobacter jejuni [13]) | MIC (Campylobacter jejuni [27]) | MIC (Campylobacter jejuni [28]) | MIC (Campylobacter coli [31]) | MIC (Campylobacter jejuni [33]) | MIC (Campylobacter jejuni [37])
> 512 µg/mL: MIC (Campylobacter jejuni [12]) | MIC (Campylobacter jejuni [22]) | MIC (Campylobacter jejuni [50])
